The values that follow come from ChEMBL document CHEMBL1125792, “Complexes of .NO with nucleophiles as agents for the controlled biological release of nitric oxide. Vasorelaxant effects” (J Med Chem, 1991).

SMILES strings stand for the structures.

Data set [1] is filed under the species Oryctolagus cuniculus. In words: Vasorelaxant activity against isolated vascular ring preparation from rabbit thoracic aorta. Format: functional.
For data set [2], the species on record is Oryctolagus cuniculus. In words: Peak relaxation(Rm) of the vascular ring by the compound at highest concentration. It is filed as functional.
The nature of data set [3]: Half-life was determined. The settings on record: pH 7.4 phosphate buffer at 37 °C.
Data set [4] can be described thus: Rate constant for loss of chromophore. It is filed as ADME. The essentials: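 UV decay of the 230–260 nm chromophore. Compound dissolved in 0.01 M KOH, then diluted with a large excess of pH 7.4 phosphate buffer in a thermostated 37 °C cuvette. Spectra were recorded within 1–2 s and intermittently afterward. First-order k was taken from the slope of ln(A − A∞) versus time; t1/2 was derived from k.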

For the compound `N.N.O=NN(O)S(=O)(=O)O`, the midpoint of the response in data set [1], the EC50, lay at 62000 nM. In data set [2], the Rm stood at 58%. Also, the half-life in data set [3] came out at 6.8 min. The compound further returned a k in data set [4] of 0.0017 s⁻¹.
As to `CC(C)N[N+]([O-])=N[O-].[Na+]`, in data set [1], the EC50 came to 450 nM. In addition, in data set [2], the Rm is on record as 85%. For the same compound, the half-life in data set [3] was 2.3 min. The compound further showed a k in data set [4] of 0.0051 s⁻¹.
Turning to `NCCCNCCCCN(CCCN)/[N+]([O-])=N\O`, the EC50 in data set [1] came to 6200 nM. In data set [2], this compound yielded a Rm of 56%. The compound also yielded a half-life in data set [3] of 39 min. The k in data set [4] came to 0.0003 s⁻¹.
The matching figures for `[Na+].[Na+].[O-][N+]([O-])=NO` [ANGELI'S SALT]: 590 nM, 74%, 2.3 min and 0.005 s⁻¹.
In the same order, the values of `CCN(CC)/[N+]([O-])=N\[O-].[Na+]` are 190 nM, 86%, 2.1 min and 0.0054 s⁻¹.
